Mdm2 MdmX PPI = disrupts the human Mdm2-MdmX interaction; inhibition, % at 8 µM; 330,000 compounds, 3% hits; SaOS-2 split-luciferase Mdm2/MdmX complementation, luminescence; AID 485346;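 active means inhibition of at least 50% at 8 µM in the primary screen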
Beta cell apopt = beta cell apoptosis inhibition; INS-1E cytokine-induced death, ATP luminescence, 48 h; percent of positive-control rescue, neutral wells zero; protection from apoptosis, % (no concentration beside the values); 300,000 compounds, 0.8% hits; AID 435005;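 active means Every replicate reaches about 75%, or at least half do and their mean reaches it too, limit read from the data; inconclusive means At least half of replicates reach the limit but their mean does not; inactive means Under half of replicates reach the limit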;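 further: 0% = cytokine-treated negative control wells and 100% = positive control rescue; higher means more ATP so stronger rescue from cytokine killing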
T cruzi repl = T. cruzi replication inhibition | T. cruzi beta-gal in NIH3T3, luminescence, 90 h | inhibition, % (no concentration beside the values) | 300,000 compounds, 1.4% hits | AID 1885;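 active means mean inhibition across valid replicates above about 55%, limit read from the data; inconclusive means mean below that limit but half or more replicates reach it; inactive means mean below it, under half of replicates reach it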;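 further: signal also drops with host cell toxicity which is not excluded here; 0% = plate median of DMSO wells and 100% = zero luminescence signal; higher percent means less beta-gal luminescence so fewer parasites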
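Assay system: NIH/3T3 fibroblasts plus reporter T. cruzi. Amount: NIH/3T3 cells, 5,000 per well. Buffer or medium: DMEM, 2% fetal bovine serum. Doses: compound pinned at 50 nL/well, DMSO. Schedule: ≥90 h infection period, 3 h prior cell attachment. Signal: luminescent β-galactosidase signal after 60 min lysis. Read-out: parasite load inhibition, %.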
UPR XBP1 act = activators of adaptive arm of unfolded protein response (XBP1). CHO-XBP1 luciferase reporter, IRE1-XBP1 UPR activation, luminescence; percent of tunicamycin response, DMSO as zero. activation, % at 20 µM. 330,000 compounds, 0.33% hits;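 active means versus positive control, 20 µM dose yields 30% or more activation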;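 further: 100% = tunicamycin at 10 µg/mL and 0% = DMSO only wells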
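Assay system: IRE1-XBP1 luciferase reporter CHO line. Input: 1000 cells/well. Buffer or medium: F12 with 10% serum. Doses: 20 µM, 1% DMSO. Times: overnight seeding at 37 °C, 6 h compound treatment at 37 °C. Technique: Steady-Glo luciferase glow luminescence, 10 min after reagent addition.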
CHOP UPR activ = activators of apoptotic arm of unfolded protein response (CHOP); CHO-CHOP luciferase reporter, UPR activation, luminescence; percent of tunicamycin response over DMSO baseline; 330,000 compounds, 0.34% hits; activation, % at 10 µM; AID 449763;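 active means at 10 µM dose, activation of 40% or more, normalized to positive control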;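 further: 100% = tunicamycin at 10 µg/mL and 0% = DMSO alone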
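System: CHO-CHOP luciferase reporter cell line | Buffer or medium: F12 medium containing 10% fetal bovine serum | Doses: One dose, 10 µM in 0.5% DMSO | Times: 6 h compound exposure at 37 °C after overnight seeding | Signal: Luciferase luminescence | Read-out: % activation vs tunicamycin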
CSC inhib = blocks cancer stem cells; cancer stem cell-like cells viability, luminescence; inhibition, % at 7.5 µM; 300,000 compounds, 1.1% hits; in the data active means inhibition above about 75%; inconclusive means no clear call, values can overlap the other calls; tested in HMLE shEcad cells
The depositor's hits bear a star; ? = inconclusive; · = no result shown. Compounds with a hit are over-represented: about 5% of the library has one in this group of screens.

SMILES	Mdm2 MdmX PPI	Beta cell apopt	T cruzi repl	UPR XBP1 act	CHOP UPR activ	CSC inhib
COc1ccc(-n2nnnc2SCC(=O)Nc2nc3c(s2)CCCC3)cc1	-0.3	0.3	14.9	0.9	-1.9	11.8
NNC(=O)CSc1cccc2cccnc12	16.9	0.1	-8.2	0.5	1.0	-11.0
COc1cc2c(cc1OC)[C@@H]1Cc3ccc(OC)c(OC)c3CN1CC2	23.7	-15.0	56.3*	0.0	-0.8	-11.1
Fc1ccc(OCCCn2ccnc2)cc1	-4.8	-3.3	-19.2	-2.9	1.2	-8.4
COc1ccc(Br)cc1C(=O)Nc1ccc(Cc2ccncc2)cc1	10.7	5.8	73.4*	2.7	-1.0	45.9
Cc1nn(-c2ccccc2)c(N)c1Sc1ccc([N+](=O)[O-])cc1	-5.1	-11.7	-13.0	1.4	-1.5	-1.4
CCCNC(=O)c1ccc2c(=O)c(O)c(-c3ccc(Cl)c([N+](=O)[O-])c3)[nH]c2c1	35.6	78.5*	-9.1	2.3	1.1	-16.0
CS(=O)(=O)c1cccc(C(=O)Nc2ccc3c(c2)OCCCO3)c1	-26.5	-1.2	-2.7	-1.7	4.3	-4.7
Cc1cc(Nc2nc3ccccc3[nH]c2=O)n(-c2ccccc2)n1	39.5	-11.9	·	5.4	-2.0	9.0
CSc1c(SCc2ccccc2)cnn(-c2ccccc2)c1=O	-5.2	-3.7	-6.1	-0.5	0.3	79.1*
O=C(c1ccc(OC2CCN(CCCc3ccccc3)CC2)cc1)N1CCCC1	-33.2	11.3	3.6	-4.0	2.5	11.6
Oc1c(Br)cc(Br)cc1/C=N/NC(=S)N[C@H]1CC2C=CC1C2 (some centres undefined)	29.8	73.3	-18.9	5.2	-1.6	101.8*
Cc1oc(-c2ccccc2)nc1CS(=O)CC(=O)NC1CCCC1 (centres undefined)	12.3	-8.4	-14.6	-2.1	2.1	·
CCc1cc(CNC(=O)c2ccc3nc(Cc4ccc(OC)c(OC)c4)oc3c2)on1	15.5	107.2*	-7.9	-2.3	2.3	-9.2
O=C(CCN1CCC(c2ccc(Cl)s2)=N1)c1ccc(Cl)s1	20.2	-1.1	-3.2	0.0	1.1	12.0
CCCC(C)c1nc(C(N)=O)c2[nH]c(=O)n(-c3ccc(OC)c(OC)c3)c2n1 (centres undefined)	-0.9	6.3	-19.9	2.9	0.6	-19.9
Nc1c(N(CCC2=CCCCC2)C(=O)CCCOc2ccccc2)c(=O)[nH]c(=O)n1Cc1ccccc1	37.5	-8.7	15.8	-2.2	0.9	-9.9
Cc1ccc(NC(=O)c2cc(N3C(=O)C=CC3=O)ccc2N2CCOCC2)cc1	·	·	59.4*	·	·	·
C/C(N)=C(/C#N)C(=O)CSc1cc(C)c2cc(C)cc(C)c2n1	-26.7	-3.6	62.3*	-2.3	0.4	22.4
CCOC(=O)C1CCN(c2ncnc3c2c(-c2ccccc2)cn3-c2ccccc2)CC1	11.9	16.6	59.1*	-0.2	2.7	?
CCCn1c(N)c(N(CCOC)C(=O)/C=C/c2ccc(C(=O)OC)cc2)c(=O)[nH]c1=O	-27.6	·	-0.1	-3.4	0.4	-6.3
COc1ccc(NS(=O)(=O)c2ccc3nc(COc4cccc5ccccc45)[nH]c3c2)cc1	32.8	32.0	32.4	-1.9	2.4	80.1*
CCOC(=O)c1cc2sccc2n1CC(=O)N1CCCC1	-1.2	-3.3	-17.3	-4.4	-0.6	-2.3
CCN(CC)S(=O)(=O)c1ccc(OC)c(NC(=O)CC2CCCC2)c1	8.1	4.1	4.3	-4.9	1.0	-14.3
Nc1ccc2nc3c(=O)n(CCc4ccccc4)c(=O)[nH]c3nc2c1	18.0	10.8	-1.6	0.4	2.7	76.9*
SMILES	Mdm2 MdmX PPI	Beta cell apopt	T cruzi repl	UPR XBP1 act	CHOP UPR activ	CSC inhib
Cc1cccc(N2CCN(C(=O)c3cc4n(n3)C(C(F)(F)F)CC(c3ccco3)N4)CC2)c1C (centres undefined)	49.2	-3.0	24.1	0.7	-0.2	84.3*
Cc1ccc(N/N=C/c2ccncc2)cc1	-25.8	-1.4	15.3	0.2	5.9	79.3*
N#Cc1ccc(-c2csc(NNC(=O)c3ccccc3)n2)cc1	39.7	79.0*	·	-0.5	1.6	-0.8
CCC(C)(C)n1nnnc1C(c1ccc(C)cc1)N(Cc1ccco1)Cc1cccs1 (centres undefined)	26.2	14.1	54.6*	-1.8	0.3	33.1
CC(=O)Nc1cc2ccccc2oc1=O	13.8	-1.4	-0.9	-0.6	-0.3	11.9
Cn1c(=NC(=O)c2ccc(S(=O)(=O)N3CCCc4ccccc43)cc2)sc2cc(S(C)(=O)=O)ccc21	20.3	12.0	52.3	-0.5	8.6	-0.1
Cc1ccc(C)c(N2CN(Cc3cccnc3)CNC2=S)c1	-3.8	·	61.4*	0.1	0.2	·
Cc1c(N2C(=O)/C(=C\c3ccccc3O)SC2=S)c(=O)n(-c2ccccc2)n1C	2.8	-18.3	-6.6	-1.2	-2.7	13.7
COc1ccc(S(=O)(=O)Nc2ccc(S(=O)(=O)Nc3nccs3)cc2)cc1	17.9	-6.8	11.7	1.0	-0.5	·
COc1ccc(NC(=O)Nc2cccc3c2O[C@@H](CN(C)CC2CCCCC2)[C@@H](C)CN([C@H](C)CO)C3=O)cc1	-0.2	11.3	·	-0.5	-0.7	23.0
O=c1c2c3c(sc2n(CCN2CCCCC2)c(=O)n1Cc1ccco1)CCCCC3	-2.0	93.4*	62.8*	-0.3	3.0	-2.7
O=[N+]([O-])c1ccc(C2CCCC/C2=N/OCc2ccc(F)cc2)c([N+](=O)[O-])c1 (centres undefined)	10.1	-2.4	61.0*	0.4	-0.2	15.1
Cc1ccc(CC(=O)NCCC(=O)O)cc1	-7.3	0.2	20.2	-0.5	-0.1	13.5
CCOc1ccc(N/C(C)=C/C(=O)c2ccc(C)o2)cc1	-14.5	0.9	60.2*	4.5	2.5	-4.5
C/C(Cn1nnc([N+](=O)[O-])n1)=N\NC(=O)c1cccc(Cl)c1	28.8	66.9	56.9*	-0.5	0.0	-6.3
COc1ccc(CCC(=O)OCC(=O)Nc2ccccc2)cc1	10.0	-5.3	-2.9	7.2	16.8	-12.2
CCc1ccccc1NC(=O)CN1C(=O)c2ccccc2S1(=O)=O	11.4	·	-17.4	1.2	0.8	-0.4
COc1ccc(C)c2sc(N(CCN(C)C)C(=O)c3cccc(N4C(=O)CCC4=O)c3)nc12	-13.3	·	-1.7	1.5	0.8	-9.7
O=C(Nc1ccc(S(=O)(=O)N2CCOCC2)cc1)c1ccc(CN2CCc3ccccc3C2)cc1	32.1	123.4*	22.4	-4.6	4.9	-0.1
S=C(Nc1ccc(Oc2ccccc2)cc1)NC1CCCCCC1	·	5.6	11.2	·	·	95.3*
Cc1ccc(C(=O)NC(=S)Nc2ccc(Oc3ccc(Cl)cc3)cc2)cc1	5.5	-2.1	65.3*	-5.7	-3.8	31.3
CCCC(O)(c1ccc(Cl)cc1)C(CN1CCOCC1)c1ccc(Cl)cc1 (centres undefined)	14.2	7.3	-9.5	-2.9	1.9	93.7*
